Assay outcomes: PubChem BioAssay, several laboratories
In the library only some 2.5% were active in any assay of this set; here they are far more common.
PG9 binder – binds the HIV-1 gp120 antibody PG9 | TR-FRET gp120-PG9 antibody binding | inhibition, % at 6.7 µM | 360,000 tested, 0.43% active | AID 624416; in the data active means inhibition above about 8.5%
MC4R antagonist – antagonists of human melanocortin 4 receptor (MC4R); MC4R-expressing cells, MTII-stimulated cAMP, LANCE TR-FRET; inhibition, % at 6.5 µM; 360,000 tested, 0.48% active;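 active means inhibition above its plate's cutoff, the mean of tested wells on that plate plus 3 SD, cut at about 29% in these data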;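 further: 0% = Melanotan II alone and 100% = Melanotan II plus saturating MCL0020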
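System: U2OS-MC4R stable cell line; Technique: Eu-cAMP/anti-cAMP TR-FRET, emission 671 nm; Repeats: single well per compound; Also added: Melanotan II; Dosing: one concentration, 6.5 µM nominal; Schedule: 30-min compound, 1-h challenge, 1-h detection, room temperature.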
MC4R barr agon – activates human MC4R beta-arrestin recruitment | P32245 | U2OS MC4R beta-arrestin complementation, luminescence; percent of melanotan II response, DMSO zero | activation, % at 8.9 µM | 360,000 tested, 0.98% active;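 active means activation above a per-plate cutoff, the mean activation of sample wells on that plate plus 3 SD, cut at about 8% in these data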
NR1D1 modulator – modulators of human Rev-erb alpha DNA binding. P20393. Rev-erbα–FITC-DNA binding, fluorescence polarization, 90 min. 370,000 tested, 0.79% active. activity, % at 10 µM;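 active means activity above about 14%, limit read from the data; passing the limit was not always enough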;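 further: 0% = DMSO wells with 35 nM protein and 100% = DMSO wells with 750 nM protein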
NTR1 agonist – agonists of human neurotensin receptor NTR1. 330,000 tested, 0.17% active. NTR1-U2OS beta-arrestin-GFP spot imaging, agonist mode. P30989. activation, % at 20 µM;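 active means activation at or above 40% of the spot to cytoplasm intensity ratio, with at least 20 cells analyzed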;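 further: 0% = DMSO without peptide and 100% = 100 nM NTR1 peptide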
Target sequence (P30989 whole entry, looked up): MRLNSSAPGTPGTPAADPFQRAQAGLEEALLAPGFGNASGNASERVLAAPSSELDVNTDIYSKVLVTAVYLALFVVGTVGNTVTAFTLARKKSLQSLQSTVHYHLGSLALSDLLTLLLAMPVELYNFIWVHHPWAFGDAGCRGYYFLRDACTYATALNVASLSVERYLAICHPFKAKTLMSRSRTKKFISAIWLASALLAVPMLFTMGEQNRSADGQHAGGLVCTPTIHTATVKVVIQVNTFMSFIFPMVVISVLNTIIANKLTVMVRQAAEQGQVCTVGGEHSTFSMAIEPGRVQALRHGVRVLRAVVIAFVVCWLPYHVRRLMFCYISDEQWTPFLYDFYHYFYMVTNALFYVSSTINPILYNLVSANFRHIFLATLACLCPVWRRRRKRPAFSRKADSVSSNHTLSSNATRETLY
NR1D1 mod conf – confirmation of modulators of human Rev-erb alpha DNA binding. shares compounds with NR1D1 modulator. Rev-erb alpha FITC-DNA binding, fluorescence polarization, 90 min. activation, % at 25 µM. 3,000 tested, 61% active. AID 1259319;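 active means activation at or above a set limit, or at least 3 SD above the negative control mean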;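 further: 0% = 35 nM protein with DMSO and 100% = 750 nM protein high control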
RORg DNA counter – affects RORgamma DNA binding in a Rev-erb alpha counter-screen | purified RORgamma protein-FITC-DNA binding, fluorescence polarization | shares compounds with NR1D1 modulator | IC50, µM | 910 tested, 8% active;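 active means Compounds whose fitted half-maximal concentration for disrupting protein-DNA binding is below 10 micromolar; the record names Rev-erb in its text, so the target is in doubt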
Numbers without * were called inactive.

How did Cc1c(C)n(Cc2ccc(-c3ccccc3C(=O)O)cc2)c2ccc(C(=O)N[C@@H](C)c3ccc(Br)cc3)cc12 do in these assays?
NR1D1 modulator: -3

How did CCCCN1C(=O)/C(=C/C=C2/CC(C)(C)CN2C)SC1=S do in these assays?
PG9 binder: -1; MC4R antagonist: 0; MC4R barr agon: -2; NR1D1 modulator: 84*; NTR1 agonist: -4; NR1D1 mod conf: 95*; RORg DNA counter: 9.8*

What do the screens show for `CN(C)c1ccc(C=C2SC(=S)NC2=O)cc1`?
PG9 binder: -16; MC4R antagonist: 14; MC4R barr agon: 1; NR1D1 modulator: 48*; NR1D1 mod conf: 35*; RORg DNA counter: >40

Results for CCOC(=O)c1sc(NC(=O)CSc2nc(C)cc(C)n2)c(C#N)c1C ?
PG9 binder: 1; MC4R antagonist: 5; MC4R barr agon: 0; NR1D1 modulator: 0; NTR1 agonist: 2

How did O=C(Nc1ccc(F)cc1)c1oc2ccccc2c1NC(=O)C1CCCC1 do in these assays?
MC4R antagonist: 5; MC4R barr agon: 5; NR1D1 modulator: 26*; NTR1 agonist: 15; NR1D1 mod conf: 1

Results for CCC(C)(C)NC(=O)CN(Cc1ccc2c(c1)OCO2)C(=O)CCC(=O)Nc1ccccn1 ?
PG9 binder: 0; MC4R antagonist: 4; MC4R barr agon: 0; NR1D1 modulator: 27*; NTR1 agonist: 1; NR1D1 mod conf: 5

What do the screens show for `CCCCS(=O)(=O)NCC1CCN(C(=O)C(=O)c2cc3ccccc3o2)CC1`?
PG9 binder: -1; NR1D1 modulator: -2

What do the screens show for `c1ccc(Cn2ccc3ccc(-c4ccc5ccn(Cc6cccc(-c7ccsc7)c6)c5c4)cc32)cc1`?
NR1D1 modulator: 31*; NR1D1 mod conf: 17*

What do the screens show for `Cc1cc(C(=O)Nc2sc(C)c(C)c2C#N)no1`?
PG9 binder: -5; MC4R antagonist: 17; MC4R barr agon: 2; NR1D1 modulator: -4; NTR1 agonist: -1

Results for CCCCCNC(=O)c1c[nH]c2ccc(S(=O)(=O)N3CCC4(CC3)OCCO4)cc2c1=O ?
PG9 binder: 1; MC4R antagonist: 4; MC4R barr agon: 1; NR1D1 modulator: 38*; NTR1 agonist: 0; NR1D1 mod conf: 48*; RORg DNA counter: >40

Results for CCOc1ccc(NC(=O)COC(=O)c2ccc(S(=O)(=O)N3CCOCC3)cc2)cc1 ?
PG9 binder: 1; MC4R antagonist: -5; MC4R barr agon: -2; NR1D1 modulator: 0; NTR1 agonist: 0

Results for COc1ccc2[nH]c3c(c2c1)CCNC3=O ?
PG9 binder: 0; MC4R antagonist: 0; MC4R barr agon: -1; NR1D1 modulator: 2; NTR1 agonist: 0

What do the screens show for `CCCC(=O)Nc1ccc(-c2nc3cc(C)c(C)cc3o2)c(O)c1`?
PG9 binder: 0; MC4R antagonist: 20; MC4R barr agon: 2; NR1D1 modulator: 17*; NTR1 agonist: -1; NR1D1 mod conf: 6

What do the screens show for `CCOC(=O)CC[C@@H]1CC[C@]2(CCCN(Cc3nccs3)C2)O1`?
NR1D1 modulator: -2

How did COC(=O)[C@]12C[C@H](CC(=O)N3CCOCC3)C(=O)N(Cc3cccc4ccccc34)C1=C[C@H](COCc1ccccc1)O[C@@H]2C do in these assays?
NR1D1 modulator: 3

What do the screens show for `CCc1ccc(CNCC(=O)N2CCC3(CC2)OCCO3)s1`?
NR1D1 modulator: -2

How did CC1CN(C(=O)/C=C/c2ccccc2[N+](=O)[O-])CC(C)O1 (stereo not drawn) do in these assays?
PG9 binder: -1; MC4R antagonist: 0; MC4R barr agon: -1; NR1D1 modulator: 18*; NTR1 agonist: -1; NR1D1 mod conf: -4

What do the screens show for `O=C(Nc1ccc(S(=O)(=O)C(F)F)cc1)c1ccc2c(=O)n3c(nc2c1)CCC3`?
PG9 binder: 2; MC4R antagonist: 7; MC4R barr agon: -4; NR1D1 modulator: 20*; NTR1 agonist: 4; NR1D1 mod conf: 9

Results for COC(=O)c1c(NC(=O)C2Cc3ccccc3C(=O)O2)sc2c1CCCC2 (stereo not drawn) ?
PG9 binder: 0; MC4R antagonist: 11; MC4R barr agon: 1; NR1D1 modulator: 50*; NTR1 agonist: 7; NR1D1 mod conf: 22*

What do the screens show for `CCOc1ccc(NC(=O)/C=C/c2ccc(OC)cc2)c([N+](=O)[O-])c1`?
PG9 binder: -1; MC4R antagonist: -3; MC4R barr agon: -1; NR1D1 modulator: 3; NTR1 agonist: 7

What do the screens show for `N#Cc1c(N)c(C#N)c(-c2ccc(O)cc2)c2c1CCCC2`?
PG9 binder: -3; MC4R antagonist: 3; MC4R barr agon: 1; NR1D1 modulator: -8; NTR1 agonist: 13

What do the screens show for `CCn1c(=NC(=O)C2COc3ccccc3O2)sc2c(OC)ccc(OC)c21` (stereo not drawn)?
PG9 binder: -1; MC4R antagonist: 0; MC4R barr agon: -1; NR1D1 modulator: 47*; NTR1 agonist: 16; NR1D1 mod conf: 18

What do the screens show for `CCNC(=O)COC(=O)CNC(=O)c1cc(Cl)cc([N+](=O)[O-])c1`?
PG9 binder: -2; MC4R antagonist: 1; MC4R barr agon: -3; NR1D1 modulator: 0; NTR1 agonist: 0

Results for COc1ccc(CNC(=O)CS(=O)(=O)Cc2nc(-c3cccc(OC)c3)oc2C)cc1 ?
PG9 binder: 1; MC4R antagonist: -1; MC4R barr agon: -1; NR1D1 modulator: 25*; NTR1 agonist: 0; NR1D1 mod conf: 22*

Results for CC1(Cc2ccccc2OC(F)(F)F)C(=O)Nc2ccc(-c3ccsc3)cc21 (stereo not drawn) ?
PG9 binder: -2; MC4R antagonist: 3; MC4R barr agon: 1; NR1D1 modulator: 72*; NR1D1 mod conf: 90*; RORg DNA counter: inactive

How did COc1ccccc1CN1CC(C(=O)NCc2nc3ccccc3n2C)CCC1=O (stereo not drawn) do in these assays?
PG9 binder: -1; MC4R antagonist: 5; MC4R barr agon: 0; NR1D1 modulator: 4; NTR1 agonist: 1

How did Cc1nc(SCc2nc3ccc(C(=O)c4ccccc4)cc3[nH]2)c2oc3ccccc3c2n1 do in these assays?
PG9 binder: -58; MC4R antagonist: 11; MC4R barr agon: -2; NR1D1 modulator: 63*; NTR1 agonist: 2; NR1D1 mod conf: 76*

How did O=C(Nc1cnn(Cc2ccc(Cl)cc2Cl)c1)c1noc2c1CCCC2 do in these assays?
PG9 binder: 0; MC4R antagonist: 4; MC4R barr agon: 3; NR1D1 modulator: -9; NTR1 agonist: 4
